Paper PMC5935540 (Cell, 2018)

Experiments:
[1] = test system: FK-506 binding protein family members (FKBP) 1A, 2, 3,4, and 5; test: Arrayed affinity-selection/mass spectrometry binding assay, control compound; set-up: species or system human; details: control for the binder selection pipeline; FKBP1A highest signal
[2] = test system: NSCLC cell line panel; test: Cell viability dose response in NSCLC cell line panel; type: cell-based, human
In short: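 Viability read after 72 hrs of exposure to test compound at 5 µM, either alone or with HET-0016 at 100 nM. DMSO-treated cells serve as control.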

[3] = no reference given; cited from earlier work
[4] = target: T1, ABCG2 (Homo sapiens, UniProt Q9UNQ0); test: siRNA depletion of ABCG2 followed by THZ1 treatment; type: cell-based; details: ABCG2 depletion sensitized resistant cells; H157 cells, THZ1 50nM, 72 hrs
T1 sequence (Q9UNQ0 1-655): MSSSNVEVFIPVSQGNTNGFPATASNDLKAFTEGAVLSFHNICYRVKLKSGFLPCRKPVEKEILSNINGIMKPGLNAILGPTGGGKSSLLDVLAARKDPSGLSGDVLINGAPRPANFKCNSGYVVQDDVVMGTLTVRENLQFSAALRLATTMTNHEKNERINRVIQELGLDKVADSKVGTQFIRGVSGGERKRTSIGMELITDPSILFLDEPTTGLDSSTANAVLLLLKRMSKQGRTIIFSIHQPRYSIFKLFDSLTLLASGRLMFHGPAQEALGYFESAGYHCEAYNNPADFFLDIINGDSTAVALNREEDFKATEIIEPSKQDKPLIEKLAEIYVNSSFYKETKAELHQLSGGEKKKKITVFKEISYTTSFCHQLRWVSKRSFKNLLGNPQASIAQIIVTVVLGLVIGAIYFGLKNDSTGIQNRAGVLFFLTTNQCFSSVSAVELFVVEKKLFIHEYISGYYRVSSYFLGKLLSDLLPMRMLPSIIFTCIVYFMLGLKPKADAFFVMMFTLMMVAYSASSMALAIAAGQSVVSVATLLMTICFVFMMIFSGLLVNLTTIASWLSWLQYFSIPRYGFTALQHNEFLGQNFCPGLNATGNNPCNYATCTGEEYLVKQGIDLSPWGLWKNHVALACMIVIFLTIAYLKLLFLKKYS

## C=CC[C@@H]1/C=C(\C)C[C@H](C)C[C@H](OC)[C@H]2O[C@@](O)(C(=O)C(=O)N3CCCC[C@H]3C(=O)O[C@H](/C(C)=C/[C@@H]3CC[C@@H](O)[C@H](OC)C3)[C@H](C)[C@@H](O)CC1=O)[C@H](C)C[C@@H]2OC [FK-506]
[1]
  LC/MS binding signal: strongest signal

## CCCCc1ccc(N=CNO)c(C)c1 [HET0016]
[2]; SW001286 5µM plus HET-0016 100nM, 72 hrs, two sensitive cell lines
  effect on SW001286 toxicity: rescued

## CC(C)Oc1ccc(C(=O)N[C@H](CNC(=O)CN(C)C)Cc2ccc(-c3cn4cccc([C@H](C)O)c4n3)cc2)cc1Cl [SW208097]
[2]; cell lines with co-occuring mutations in TP53 and KEAP1
  sensitivity (ED50): low nanomolar
[3]
  pharmacokinetics in humans: dose proportional pharmacokinetics

## CN(C)C/C=C/C(=O)Nc1ccc(C(=O)Nc2cccc(Nc3ncc(Cl)c(-c4c[nH]c5ccccc45)n3)c2)cc1 [THZ1]
[4]
  efflux transporter substrate status: ABCG2 substrate
